According to ChEMBL document CHEMBL2093137, “WHO-TDR NTD Screening”:
≈ marks a conversion by molar mass, not a printed value.

Columns and labels:
[1] = WHO-TDR: Cytotoxicity; assay type: toxicity, cell-based; conditions: human, MRC5 cells
[2] = system: Plasmodium falciparum K1; assay: WHO-TDR: Malaria; assay type: functional, organism-based, Homo sapiens; conditions: Erythrocyte
Summary of the method: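 Following previously published standard procedures, with a reference drug serving as positive control, compounds were tested on the Plasmodium falciparum K1 strain inside human red blood cells. The 10,000-compound diverse set came from Life Chemicals after filtering for drug-likeness and reactive groups. Potency against the parasite appears as IC50.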

[3] = system: Trypanosoma cruzi; assay: WHO-TDR: Chagas disease; assay type: functional, organism-based, Homo sapiens; conditions: MRC5
Summary of the method: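 Intracellular amastigotes of the Trypanosoma cruzi Tulahuen CL2 beta-galactosidase strain, grown in MRC-5SV2 human lung fibroblast host cells, were tested in a whole-organism screen. The compounds came from a 10,000-member diverse Life Chemicals library that had been filtered for drug-likeness and reactive groups. Previously published standard procedures were followed, with a reference drug as positive control, and potency is reported as IC50.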

[4] = system: Trypanosoma brucei brucei; assay: WHO-TDR: Human African Trypanosomiasis (HAT); assay type: functional, organism-based; conditions: Squib-427
Summary of the method: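 Bloodstream forms of the Trypanosoma brucei Squib 427 strain were tested in a whole-organism screen with a diverse library from Life Chemicals of 10,000 compounds. Before screening, the library was filtered for drug-likeness and for reactive groups. The assay used previously published standard procedures and included reference drugs as positive controls. Potency against the parasite is expressed as IC50.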

[5] = system: Leishmania infantum; assay: WHO-TDR: Leishmaniasis; assay type: functional, organism-based, Mus musculus; conditions: Macrophage
Summary of the method: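 Following previously published standard procedures, a whole-organism screen was run on Leishmania infantum MHOM/MA(BE)/67 amastigotes within murine peritoneal macrophages, with a reference drug as positive control. The 10,000 compounds tested formed a diverse Life Chemicals library filtered for drug-likeness and reactive groups. Potency against the parasite is reported as IC50.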

[6] = system: Schistosoma mansoni; assay: WHO-TDR: Schistosomiasis; assay type: functional; parameters: concentration or dose not given beside the values
Summary of the method: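 Percent inhibition and IC50 describe activity against whole Schistosoma mansoni worms of the Puerto Rican strain, tested as larvae and/or adults. The compounds screened were a diverse set of 10,000 from Life Chemicals, filtered for drug-likeness and reactive groups. Testing followed previously published standard procedures, with a reference drug as positive control.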

[7] = system: Onchocerca ochengi; assay: WHO-TDR: Onchocerciasis; assay type: functional; parameters: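 at 12.5 µM on microfilariae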
Summary of the method: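 Percent inhibition and IC50 describe activity against microfilariae of Onchocerca ochengi or Onchocerca lienalis, used as animal-pathogen substitutes for the human parasite. The compounds tested made up a 10,000-member diverse library from Life Chemicals.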

[8] = system: Brugia malayi; assay: WHO-TDR: Lymphatic Filariasis; assay type: functional; parameters: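 tested at 10 µM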
Summary of the method: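 The screening set was a 10,000-compound diverse library from Life Chemicals, filtered for drug-likeness and for reactive groups. It was run against Brugia malayi microfilariae as whole organisms, using previously published standard procedures. Reference drugs acted as positive controls, and activity is reported both as percent inhibition and as IC50.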

Structure (SMILES) | IC50 [2] | IC50 [4] | IC50 [5] | IC50 [1] | IC50 [3] | % Inhibition [6] | % Inhibition [7] | % Inhibition [8]
COc1ccc(OC)c2sc(N(CCCn3ccnc3)C(=O)COc3ccccc3)nc12 | 3.16 µg/mL (≈ 6.98 µM) | 4.75 µg/mL (≈ 10.5 µM) | > 14.7 µg/mL | 4.9 µg/mL (≈ 10.8 µM) | 4.77 µg/mL (≈ 10.5 µM) | 0% | 100% | 0%
O=C(CS(=O)(=O)Cc1ccccc1)Nc1cc(Cl)cc(Cl)c1 | > 10.7 µg/mL | > 10.7 µg/mL | > 10.7 µg/mL | > 10.7 µg/mL | > 10.7 µg/mL | 0% | 100% | 0%
CCOC(=O)Cn1/c(=N\C(=O)CCCS(=O)(=O)Cc2ccccc2)sc2cc(F)ccc21 | > 14.4 µg/mL | > 14.4 µg/mL | > 14.4 µg/mL | > 14.4 µg/mL | > 14.4 µg/mL | 0% | 100% | 0%
CCc1nnc(NS(=O)(=O)c2ccc(NC(=O)c3ccc(S(=O)(=O)N4CCCCC4C)cc3)cc2)s1 (stereo not given) | 13.4 µg/mL (≈ 24.4 µM) | 5.34 µg/mL (≈ 9.71 µM) | > 16.5 µg/mL | > 16.5 µg/mL | > 16.5 µg/mL | 0% | 100% | 0%
O=C(Nc1nnc(CCSc2ccccc2)o1)c1ccc(Cl)cc1 | > 10.8 µg/mL | 3.49 µg/mL (≈ 9.71 µM) | 3.49 µg/mL (≈ 9.71 µM) | 3.41 µg/mL (≈ 9.49 µM) | 3.77 µg/mL (≈ 10.5 µM) | 0% | 100% | 0%
CCOC(=O)N1CCc2nc(NC(=O)CCCS(=O)(=O)c3ccc(F)cc3)sc2C1 | 6.65 µg/mL (≈ 14.6 µM) | > 13.7 µg/mL | > 13.7 µg/mL | > 13.7 µg/mL | > 13.7 µg/mL | 0% | 100% | 0%
CCc1nnc(NS(=O)(=O)c2ccc(NC(=O)c3nc4ccccc4s3)cc2)s1 | > 13.4 µg/mL | > 13.4 µg/mL | > 13.4 µg/mL | > 13.4 µg/mL | > 13.4 µg/mL | 0% | 100% | 0%
C=CCn1c(Sc2nc3ccccc3o2)nc2c1c(=O)[nH]c(=O)n2C | 10.7 µg/mL (≈ 30 µM) | 0.337 µg/mL (≈ 0.948 µM) | > 10.7 µg/mL | > 10.7 µg/mL | 4.04 µg/mL (≈ 11.4 µM) | 0% | 0% | 20%
C/C=C/Cn1c(=O)c2c(nc3n(C(C)c4ccccc4)c(C)cn23)n(C)c1=O (stereo not given) | 6.29 µg/mL (≈ 16.7 µM) | 0.099 µg/mL (≈ 0.262 µM) | > 11.3 µg/mL | > 11.3 µg/mL | 3.82 µg/mL (≈ 10.1 µM) | 0% | 0% | 20%
Cc1c(Cl)cccc1-n1c(-c2ccc(F)cc2)cn2c3c(=O)n(C)c(=O)n(C)c3nc12 | 2.97 µg/mL (≈ 6.79 µM) | 3.81 µg/mL (≈ 8.7 µM) | 4.25 µg/mL (≈ 9.71 µM) | 6.43 µg/mL (≈ 14.7 µM) | > 13.1 µg/mL | 0% | 100% | 20%
Cc1ccc(S(=O)(=O)N(CC(O)CNCc2ccco2)c2ccc(F)cc2)cc1 (stereo not given) | 1.27 µg/mL (≈ 3.04 µM) | 5.19 µg/mL (≈ 12.4 µM) | > 16.2 µg/mL | > 16.2 µg/mL | 5.67 µg/mL (≈ 13.5 µM) | 0% | 100% | 0%
Cc1ccc(S(=O)(=O)N(C)CC(O)COc2c(C)cc(C)cc2C)cc1 (stereo not given) | > 11.3 µg/mL | 9.55 µg/mL (≈ 25.3 µM) | > 11.3 µg/mL | > 11.3 µg/mL | 3.81 µg/mL (≈ 10.1 µM) | 0% | 100% | 0%
COc1cccc(C2C(S(=O)(=O)c3ccc(C)cc3)=C(O)C(=O)N2c2ccc(C)cc2)c1 (stereo not given) | > 13.5 µg/mL | > 13.5 µg/mL | > 13.5 µg/mL | > 13.5 µg/mL | > 13.5 µg/mL | 0% | 100% | 20%
COc1ccc(OC)c(Nc2c(C#N)cnc3ccc(Cl)cc23)c1 | > 11.3 µg/mL | > 11.3 µg/mL | 0.365 µg/mL (≈ 1.07 µM) | 1.08 µg/mL (≈ 3.18 µM) | 3.08 µg/mL (≈ 9.07 µM) | 0% | 0% | 20%
Cc1ccc(-c2nc(CSc3nc(O)cc(C(F)(F)F)n3)c(C)o2)cc1 | 11.4 µg/mL (≈ 30 µM) | > 11.4 µg/mL | > 11.4 µg/mL | > 11.4 µg/mL | > 11.4 µg/mL | 0% | 100% | 20%
Cc1noc(C)c1CCc1nc(-c2ccc(Cl)cc2)no1 | 4.72 µg/mL (≈ 15.5 µM) | > 9.11 µg/mL | > 9.11 µg/mL | 3.27 µg/mL (≈ 10.8 µM) | 2.88 µg/mL (≈ 9.49 µM) | 0% | 100% | 0%
O=C1C=CC(=O)N1c1ccccc1F | > 5.73 µg/mL | > 5.73 µg/mL | > 5.73 µg/mL | 1.81 µg/mL (≈ 9.48 µM) | 3.28 µg/mL (≈ 17.2 µM) | 0% | 100% | 20%

Further lines, with some results ahead:

IC50 [2] | IC50 [4] | IC50 [5] | Structure (SMILES) | IC50 [1] | IC50 [3] | % Inhibition [6] | % Inhibition [7] | % Inhibition [8]
0.619 µg/mL (≈ 1.48 µM) | > 13.6 µg/mL | > 13.6 µg/mL | Cc1cccc2sc(N(CCCn3ccnc3)C(=O)c3ccc(Cl)s3)nc12 | 5.04 µg/mL (≈ 12.1 µM) | 1.22 µg/mL (≈ 2.93 µM) | 0% | 100% | 0%
0.573 µg/mL (≈ 1.39 µM) | 4.31 µg/mL (≈ 10.4 µM) | > 13.5 µg/mL | CCOc1cccc2sc(N(CCCn3ccnc3)C(=O)c3cccs3)nc12 | 5.87 µg/mL (≈ 14.2 µM) | 4.08 µg/mL (≈ 9.88 µM) | 0% | 100% | 0%
0.745 µg/mL (≈ 1.87 µM) | 4.17 µg/mL (≈ 10.5 µM) | > 13 µg/mL | O=C(c1cccc(F)c1)N(CCCn1ccnc1)c1nc2ccc(F)cc2s1 | > 13 µg/mL | 3.32 µg/mL (≈ 8.33 µM) | 0% | 100% | 0%
0.163 µg/mL (≈ 0.386 µM) | 1 µg/mL (≈ 2.37 µM) | 4.46 µg/mL (≈ 10.5 µM) | CCc1ccc2nc(N(CCCn3ccnc3)C(=O)/C=C/c3cccs3)sc2c1 | 3.5 µg/mL (≈ 8.28 µM) | 0.399 µg/mL (≈ 0.944 µM) | 0% | 100% | 0%
0.363 µg/mL (≈ 0.809 µM) | 4.71 µg/mL (≈ 10.5 µM) | 4.71 µg/mL (≈ 10.5 µM) | CCc1ccc2nc(N(CCCn3ccnc3)C(=O)C3COc4ccccc4O3)sc2c1 (stereo not given) | 4.4 µg/mL (≈ 9.81 µM) | 1.22 µg/mL (≈ 2.73 µM) | 0% | 100% | 0%
0.793 µg/mL (≈ 1.96 µM) | 4.23 µg/mL (≈ 10.5 µM) | > 13.2 µg/mL | O=C(c1cccs1)N(CCCn1ccnc1)c1nc2c(F)cc(F)cc2s1 | 8.75 µg/mL (≈ 21.6 µM) | 4.01 µg/mL (≈ 9.91 µM) | 0% | 100% | 0%
0.533 µg/mL (≈ 1.37 µM) | 4.08 µg/mL (≈ 10.5 µM) | > 12.7 µg/mL | O=C(c1ccco1)N(CCCn1ccnc1)c1nc2c(F)cc(F)cc2s1 | 7.77 µg/mL (≈ 20 µM) | 3.97 µg/mL (≈ 10.2 µM) | 0% | 100% | 0%
2.34 µg/mL (≈ 5.56 µM) | 4.44 µg/mL (≈ 10.6 µM) | 9.34 µg/mL (≈ 22.2 µM) | Cc1ccc(C)c2sc(N(CCCn3ccnc3)C(=O)COc3ccccc3)nc12 | 5.31 µg/mL (≈ 12.6 µM) | 1.14 µg/mL (≈ 2.71 µM) | 0% | 100% | 0%
3.4 µg/mL (≈ 8.04 µM) | 3.98 µg/mL (≈ 9.41 µM) | 4.46 µg/mL (≈ 10.6 µM) | Cc1ccc(C)c2sc(N(CCCn3ccnc3)C(=O)Cc3ccc(F)cc3)nc12 | 3.26 µg/mL (≈ 7.73 µM) | 0.495 µg/mL (≈ 1.17 µM) | 0% | 100% | 0%
0.615 µg/mL (≈ 1.46 µM) | 3.3 µg/mL (≈ 7.85 µM) | > 13.7 µg/mL | COc1ccc(C)c2sc(N(CCCn3ccnc3)C(=O)Cc3ccccc3)nc12 | 4.07 µg/mL (≈ 9.68 µM) | 0.644 µg/mL (≈ 1.53 µM) | 0% | 100% | 0%
1.28 µg/mL (≈ 2.85 µM) | 1.34 µg/mL (≈ 2.97 µM) | 4.73 µg/mL (≈ 10.5 µM) | COc1cccc(C(=O)N(CCCn2ccnc2)c2nc3c(C)c(C)ccc3s2)c1OC | 3.15 µg/mL (≈ 6.99 µM) | 0.648 µg/mL (≈ 1.44 µM) | 0% | 100% | 0%
3.63 µg/mL (≈ 8.15 µM) | 4.67 µg/mL (≈ 10.5 µM) | > 14.4 µg/mL | COc1ccc(Cl)c2sc(N(CCCn3ccnc3)C(=O)c3cccc(F)c3)nc12 | 4.08 µg/mL (≈ 9.16 µM) | 3.68 µg/mL (≈ 8.27 µM) | 0% | 100% | 0%
0.45 µg/mL (≈ 1.18 µM) | 3.86 µg/mL (≈ 10.2 µM) | > 12.5 µg/mL | Cc1ccc(C)c2sc(N(CCCn3ccnc3)C(=O)c3ccco3)nc12 | 3.53 µg/mL (≈ 9.28 µM) | 1.49 µg/mL (≈ 3.92 µM) | 0% | 100% | 0%
